In brackets after ≈: the same amount, converted by molar mass.
Experiments:
[1] = Intrinsic clearance in mouse liver microsomes; assay type: ADME, Microsome
Leishmania donovani [2] = experiment: Antileishmanial activity against Leishmania donovani amastigotes infected in human THP1 cells incubated for 96 hrs; assay type: functional, organism-based; conditions: THP-1, 96 h
Summary of the method: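 THP-1 cells were infected with L. donovani amastigotes and exposed to compound for 96 h rather than the earlier 72 h. Values are from at least three or four independent replicates.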

[3] = Toxicity in human THP1 cells assessed as reduction in cell viability; assay type: cell-based; conditions: THP-1 cells
[4] = Kinetic aqueous solubility of the compound; assay type: physicochemical; conditions: buffer; for solubility kinetic: read-out: Kinetic_solubility
[5] = Distribution coefficient, logD of the compound at pH 7.4 by chromatography; assay type: physicochemical; conditions: octanol/water
Leishmania donovani [6] = experiment: Antileishmanial activity against Leishmania donovani infected in mouse assessed as reduction in parasite levels at 30 mg/kg, po qd; design: scale not given: the % may be the effect or the level left
[7] = Drug metabolism in Balb/C mouse assessed as hydroxylation formation at 50 mg/kg, ip BID by UPLC Q-TOF analysis; assay type: ADME, organism-based; conditions: in vivo
Summary of the method: (§1)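 Balb/C mice received 50 mg/kg ip. Blood/water (1:2) was sampled at set time points, mixed with acetonitrile and centrifuged 5 min at 7000 rpm. Metabolites and parent compound were then analysed. Data are from two runs.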

[8] = Stability in Balb/C mouse assessed as parent compound level at 50 mg/kg, ip BID after 8 hrs by UPLC Q-TOF analysis; assay type: ADME, organism-based; conditions: in vivo; summary of the method: as §1
[9] = Drug metabolism in Balb/C mouse assessed as glucuronide adduct formation at 50 mg/kg, ip BID by UPLC Q-TOF analysis; assay type: ADME, organism-based; conditions: in vivo; summary of the method: as §1
[10] = Selectivity index, ratio of EC50 for toxicity in human THP1 cells assessed as reduction in cell viability to EC50 for antileishmanial activity against Leishmania donovani amastigotes infected in human THP1 cells incubated for 96 hrs; assay type: cell-based; conditions: THP-1 cells, read-out: Ratio EC50

Row | solubility kinetic [4] [µM] | chromatographic logD [5] | Structure (SMILES) | CLH [1] [mL/min/g] | EC50 (Leishmania donovani [2]) [µM] | EC50 [3] [µM] | logD [5] | Kinetic_solubility [4] [µM] | Activity (Leishmania donovani [6]) [%] | Drug metabolism [7] | Stability [8] | Drug metabolism [9] | selectivity ratio at 96 h [10]
1 | > 250 | – | C[C@@H](NC(=O)c1cn(C)c2cccnc2c1=O)c1ccc(F)cc1 | 0.7 | > 50.1 | > 50.1 | – | – | – | – | – | – | –
2 | – | – | COc1ccc(CNC(=O)c2ncc3cccnc3c2O)cc1 | 2.6 | 0.501 | > 50.1 | 4.2 | > 250 | – | – | – | – | –
3 | – | – | Oc1c(-c2nnc(Cc3ccc(F)cc3)[nH]2)ncc2cccnc12 | – | 2.51 | 39.8 | – | – | – | – | – | – | –
4 | – | – | Cc1n[nH]c(-c2ncc3cccnc3c2O)n1 | 3.3 | > 50.1 | > 50.1 | 0.73 | > 250 | – | – | – | – | –
5 | – | – | C[C@@H]1[C@H](O)[C@@H](C)/C=C/C=C/C=C/C=C/C=C/C=C/C=C/[C@H](O[C@@H]2O[C@H](C)[C@@H](O)[C@H](N)[C@@H]2O)C[C@@H]2O[C@](O)(C[C@@H](O)C[C@@H](O)[C@H](O)CC[C@@H](O)C[C@@H](O)CC(=O)O[C@H]1C)C[C@H](O)[C@H]2C(=O)O [AMPHOTERICIN B] | – | 0.2 | > 1 | – | – | – | – | – | – | –
6 | – | – | COc1ccccc1-c1nc(-c2nc(C)n[nH]2)c(OC)c2ncccc12 | 2 | 2.51 | > 50.1 | 5.7 | > 250 | – | – | – | – | –
7 | – | – | O=C(NCc1ccc(Cl)cc1)c1ncc2ccccc2c1O | 28 | > 50.1 | > 50.1 | 7.6 | 39 | – | – | – | – | –
8 | 250 (≈ 90.1 µg/mL) | 1.5 | Cc1n[nH]c(-c2nc(N3CCCCS3(=O)=O)c3cccnc3c2O)n1 | 0.6 | > 50.1 | > 50.1 | – | – | – | – | – | – | –
9 | – | – | Cc1nnc(C(=O)NC(C)(C)c2nc(C(=O)NCc3ccc(F)cc3)c(O)c(=O)n2C)o1 [RALTEGRAVIR] | – | > 50.1 | > 50.1 | – | > 250 | – | – | – | – | –
10 | – | – | Cc1n[nH]c(-c2cc3ncccc3c(-c3ccccc3)n2)n1 | – | > 50.1 | > 50.1 | – | > 250 | – | – | – | – | –
11 | > 250 | -0.6 | Cc1n[nH]c(-c2nc(N(C)C)c3cccnc3c2O)n1 | 14 | 15.8 | > 50.1 | – | – | – | – | – | – | –
12 | – | 3.3 | O=C(NCC1CC1)c1ncc2cccnc2c1O | 13 | 1.26 | > 50.1 | – | – | – | – | – | – | –
13 | – | – | CCCCCCCCCCCCCCCCOP(=O)([O-])OCC[N+](C)(C)C [MILTEFOSINE] | – | 3.98 | > 50.1 | – | – | >99 | – | – | – | –
14 | – | – | COc1ccccc1-c1nc(-c2nnc(C)o2)c(O)c2ncccc12 | < 0.5 | > 50.1 | > 50.1 | 3.8 | > 250 | – | – | – | – | –
15 | – | – | Oc1c(-c2nc(CN3CCOCC3)n[nH]2)ncc2cccnc12 | 0.8 | – | > 50.1 | 0.5 | 219 | – | – | – | – | –
16 | > 250 | – | COc1ccccc1-c1nc(C(=O)NCC2CC2)c(O)c2ncccc12 | 8 | 2 | > 50.1 | – | – | – | – | – | – | –
17 | – | – | O=C(NCc1ccc(Cl)cc1)c1ccc2cccnc2c1O | 19 | 15.8 | 6.31 | 4.8 | 219 | – | – | – | – | –
18 | – | – | CNC(=O)c1nc(-c2ccccc2OC)c2cccnc2c1O | 0.9 | 10 | 39.8 | 4.2 | 219 | – | Metabolite_Detected | Stable | Metabolite_Notdetected | –
19 | – | – | Oc1c(-c2nnc(Cc3ccc(Cl)cc3)[nH]2)ncc2cccnc12 | 18 | – | 31.6 | 4.1 | 219 | – | – | – | – | 100
20 | > 250 | 4.3 | Cc1n[nH]c(-c2nc(-c3ccccc3C(F)(F)F)c3cccnc3c2O)n1 | 1.4 | 0.1 | > 50.1 | – | – | – | – | – | – | –
21 | – | – | COc1ccccc1-c1nc(C(=O)N[C@H](C)c2ccc(F)cc2)c(O)c(=O)n1C | < 0.5 | > 50.1 | > 50.1 | 5.5 | 173 | – | – | – | – | –
22 | – | – | O=C(NCc1ccc(Cl)cc1)c1ncc2cccnc2c1O | 10 | – | > 50.1 | – | > 250 | – | – | – | – | –
23 | – | – | COc1ccc(CNC(=O)c2nn(C)c3cccnc3c2=O)cc1 | 0.7 | > 50.1 | > 50.1 | 1.9 | > 250 | – | – | – | – | –
24 | – | – | O=C1CCCN1Cc1n[nH]c(-c2ncc3cccnc3c2O)n1 | < 0.5 | > 50.1 | > 50.1 | – | > 250 | – | – | – | – | –
25 | – | – | Oc1c(-c2nc(C(O)c3ccccc3)n[nH]2)ncc2cccnc12 (configuration not stated) | 1.9 | 5.01 | > 50.1 | – | > 250 | – | – | – | – | –
26 | 219 (≈ 87.3 µg/mL) | – | O=C(NCc1ccc(Cl)cc1)c1nc(N2CCOCC2)c2cccnc2c1O | 24 | > 50.1 | > 50.1 | – | – | – | – | – | – | –

Reference: ChEMBL document CHEMBL4619783, “Identification and Optimization of a Series of 8-Hydroxy Naphthyridines with Potent In Vitro Antileishmanial Activity: Initial SAR and Assessment of In Vivo Activity” (J Med Chem, 2020)
